Source: article PMC8992012 (Bioorganic & medicinal chemistry, 2021)

tested on: NF-κB; test: NF-κB activation using THP1-Blue NF-κB cells; type: cell-based, human; settings: Homo sapiens, 20 h, read-out: NF-κB SEAP Compound alone % Activation
In short: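 THP1-Blue NF-κB cells carry a stably integrated NF-κB-inducible SEAP. They were plated at 10^5 cells/well in RPMI with 10% FBS, penicillin, streptomycin and Normocin, then treated for 20 h with 5 μM test compound (0.5% DMSO final), alone or with LPS at 10 ng/mL. Supernatant SEAP was read colorimetrically at 630 nm. Signals were two-point normalized: baseline (vehicle or LPS) 100%, reference hit 200%.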

| SMILES | activation at 5 µM |
| --- | --- |
| Cc1ccc(C)c(-c2csc(NC(=O)c3cccc(C(=O)N4CCCCC4)c3)n2)c1 [Compound 45d, N-(4-(2,5-dimethylphenyl)thiazol-2-yl)-3-(piperidine-1-carbonyl)benzamide] | 100% |
| Cc1ccc(C)c(-c2csc(NC(=O)c3ccc(S(=O)(=O)NC4CCCCC4)cc3)n2)c1 [Compound 54e, 4-(N-cyclohexylsulfamoyl)-N-(4-(2,5-dimethylphenyl)thiazol-2-yl)benzamide] | 100% |
| CCCN1CCN(S(=O)(=O)c2ccc(C(=O)Nc3nc(-c4cc(C)ccc4C)cs3)cc2)CC1 [Compound 54k, N-(4-(2,5-dimethylphenyl)thiazol-2-yl)-4-((4-propylpiperazin-1-yl)sulfonyl)benzamide] | 100% |

same assay, conditions: compound alone, 5 μM, 20h

| SMILES | NF-κB activity (in words, SAR text to Table 1) |
| --- | --- |
| C#CCN(C(=O)c1ccc(S(=O)(=O)N2CCCCC2)cc1)c1nc(-c2cc(C)ccc2C)cs1 [Compound 34d, N-(4-(2,5-dimethylphenyl)thiazol-2-yl)-4-(piperidin-1-ylsulfonyl)-N-(prop-2-yn-1-yl)benzamide] | inactive |
| Cc1ccc(C)c(-c2csc(NC(=O)c3ccc(S(=O)(=O)N4CCCCC4)cn3)n2)c1 [Compound 42a, N-(4-(2,5-dimethylphenyl)thiazol-2-yl)-5-(piperidin-1-ylsulfonyl)picolinamide] | loss of activity |
| Cc1ccc(C)c(-c2csc(NC(=O)c3ccc(S(=O)(=O)N4CCCCC4)nc3)n2)c1 [Compound 42b, N-(4-(2,5-dimethylphenyl)thiazol-2-yl)-6-(piperidin-1-ylsulfonyl)nicotinamide] | loss of activity |
| Cc1ccc(C)c(-c2csc(NC(=O)c3ccc(S(=O)(=O)N4CCCCC4)s3)n2)c1 [Compound 42c, N-(4-(2,5-dimethylphenyl)thiazol-2-yl)-5-(piperidin-1-ylsulfonyl)thiophene-2-carboxamide] | loss of activity |
| Cc1ccc(C)c(-c2csc(NC(=O)c3ccc(S(=O)(=O)N4CCCCC4)c(Cl)c3)n2)c1 [Compound 42d, 3-chloro-N-(4-(2,5-dimethylphenyl)thiazol-2-yl)-4-(piperidin-1-ylsulfonyl)benzamide] | retained NF-κB activity |
| Cc1ccc(C)c(-c2csc(NC(=O)c3ccc(S(=O)(=O)N4CCCCC4)c(Br)c3)n2)c1 [Compound 42e, 3-bromo-N-(4-(2,5-dimethylphenyl)thiazol-2-yl)-4-(piperidin-1-ylsulfonyl)benzamide] | retained NF-κB activity |
| Cc1ccc(C)c(-c2csc(NC(=O)c3ccc(S(=O)(=O)N4CCCCC4)c([N+](=O)[O-])c3)n2)c1 [Compound 42f, N-(4-(2,5-dimethylphenyl)thiazol-2-yl)-3-nitro-4-(piperidin-1-ylsulfonyl)benzamide] | decline in activity |
| COc1cc(C(=O)Nc2nc(-c3cc(C)ccc3C)cs2)ccc1S(=O)(=O)N1CCCCC1 [Compound 42g, N-(4-(2,5-dimethylphenyl)thiazol-2-yl)-3-methoxy-4-(piperidin-1-ylsulfonyl)benzamide] | decline in activity |
| Cc1ccc(C)c(-c2csc(NC(=O)c3ccc(S(=O)(=O)N4CCCCC4)cc3Cl)n2)c1 [Compound 42h, 2-chloro-N-(4-(2,5-dimethylphenyl)thiazol-2-yl)-4-(piperidin-1-ylsulfonyl)benzamide] | significantly dropped |
| Cc1ccc(C)c(-c2csc(NC(=O)c3ccc(S(=O)(=O)N4CCCCC4)cc3Br)n2)c1 [Compound 42i, 2-bromo-N-(4-(2,5-dimethylphenyl)thiazol-2-yl)-4-(piperidin-1-ylsulfonyl)benzamide] | significantly dropped |
| COc1cc(S(=O)(=O)N2CCCCC2)ccc1C(=O)Nc1nc(-c2cc(C)ccc2C)cs1 [Compound 42j, N-(4-(2,5-dimethylphenyl)thiazol-2-yl)-2-methoxy-4-(piperidin-1-ylsulfonyl)benzamide] | significantly dropped |
| Cc1ccc(C)c(-c2csc(NC(=O)c3ccc(S(=O)(=O)N4CCCCC4)c(N)c3)n2)c1 [Compound 42k, 3-amino-N-(4-(2,5-dimethylphenyl)thiazol-2-yl)-4-(piperidin-1-ylsulfonyl)benzamide] | decline in activity |
| Cc1ccc(C)c(-c2csc(NC(=O)c3ccc(SC4CCCCC4)cc3)n2)c1 [Compound 45a, 4-(cyclohexylthio)-N-(4-(2,5-dimethylphenyl)thiazol-2-yl)benzamide] | none of these modifications at site E was tolerated |
| Cc1ccc(C)c(-c2csc(NC(=O)c3ccc(S(=O)(=O)C4CCCCC4)cc3)n2)c1 [Compound 45b, 4-(cyclohexylsulfonyl)-N-(4-(2,5-dimethylphenyl)thiazol-2-yl)benzamide] | none of these modifications at site E was tolerated |
| Cc1ccc(C)c(-c2csc(NC(=O)c3ccc(C(=O)N4CCCCC4)cc3)n2)c1 [Compound 45c, N-(4-(2,5-dimethylphenyl)thiazol-2-yl)-4-(piperidine-1-carbonyl)benzamide] | none of these modifications at site E was tolerated |
| Cc1ccc(C)c(-c2csc(NC(=O)c3cccc(C(=O)N4CCCCC4)c3)n2)c1 [Compound 45d, N-(4-(2,5-dimethylphenyl)thiazol-2-yl)-3-(piperidine-1-carbonyl)benzamide] | none of these modifications at site E was tolerated |

| SMILES | NF-κB activity (in words, SAR text to Table 1) |
| --- | --- |
| Cc1ccc(C)c(-c2csc(NS(=O)(=O)c3ccc(C(=O)N4CCCCC4)cc3)n2)c1 [Compound 51, N-(4-(2,5-dimethylphenyl)thiazol-2-yl)-4-(piperidine-1-carbonyl)benzenesulfonamide] | inactive |
| CCCN(CC)S(=O)(=O)c1ccc(C(=O)Nc2nc(-c3cc(C)ccc3C)cs2)cc1 [Compound 54a, N-(4-(2,5-dimethylphenyl)thiazol-2-yl)-4-(N-ethyl-N-propylsulfamoyl)benzamide] | active |
| CCCN(CCC)S(=O)(=O)c1ccc(C(=O)Nc2nc(-c3cc(C)ccc3C)cs2)cc1 [Compound 54b, N-(4-(2,5-dimethylphenyl)thiazol-2-yl)-4-(N,N-dipropylsulfamoyl)benzamide] | active |
| CCCCN(CCCC)S(=O)(=O)c1ccc(C(=O)Nc2nc(-c3cc(C)ccc3C)cs2)cc1 [Compound 54c, 4-(N,N-dibutylsulfamoyl)-N-(4-(2,5-dimethylphenyl)thiazol-2-yl)benzamide] | lost activity |
| CCN(c1ccccc1)S(=O)(=O)c1ccc(C(=O)Nc2nc(-c3cc(C)ccc3C)cs2)cc1 [Compound 54d, N-(4-(2,5-dimethylphenyl)thiazol-2-yl)-4-(N-ethyl-N-phenylsulfamoyl)benzamide] | inactive |
| Cc1ccc(C)c(-c2csc(NC(=O)c3ccc(S(=O)(=O)NC4CCCCC4)cc3)n2)c1 [Compound 54e, 4-(N-cyclohexylsulfamoyl)-N-(4-(2,5-dimethylphenyl)thiazol-2-yl)benzamide] | inactive |
| Cc1ccc(C)c(-c2csc(NC(=O)c3ccc(S(=O)(=O)N4CCN(C(=O)OC(C)(C)C)CC4)cc3)n2)c1 [Compound 54f, tert-butyl 4-((4-((4-(2,5-dimethylphenyl)thiazol-2-yl)carbamoyl)phenyl)sulfonyl)piperazine-1-carboxylate] | inactive |
| CCOC1CCN(S(=O)(=O)c2ccc(C(=O)Nc3nc(-c4cc(C)ccc4C)cs3)cc2)CC1 [Compound 54g, N-(4-(2,5-dimethylphenyl)thiazol-2-yl)-4-((4-ethoxypiperidin-1-yl)sulfonyl)benzamide] | very potent |
| Cc1ccc(C)c(-c2csc(NC(=O)c3ccc(S(=O)(=O)N4CCNCC4)cc3)n2)c1 [Compound 54i, N-(4-(2,5-dimethylphenyl)thiazol-2-yl)-4-(piperazin-1-ylsulfonyl)benzamide] | inactive |
| CC(=O)N1CCN(S(=O)(=O)c2ccc(C(=O)Nc3nc(-c4cc(C)ccc4C)cs3)cc2)CC1 [Compound 54j, 4-((4-acetylpiperazin-1-yl)sulfonyl)-N-(4-(2,5-dimethylphenyl)thiazol-2-yl)benzamide] | inactive |
| CCCN1CCN(S(=O)(=O)c2ccc(C(=O)Nc3nc(-c4cc(C)ccc4C)cs3)cc2)CC1 [Compound 54k, N-(4-(2,5-dimethylphenyl)thiazol-2-yl)-4-((4-propylpiperazin-1-yl)sulfonyl)benzamide] | inactive |
| CCCC1CCN(S(=O)(=O)c2ccc(C(=O)Nc3nc(-c4cc(C)ccc4Br)cs3)cc2)CC1 [Compound 55, N-(4-(2-bromo-5-methylphenyl)thiazol-2-yl)-4-((4-propylpiperidin-1-yl)sulfonyl)benzamide] | retained NF-κB activity |
| CCCC#Cc1sc(NC(=O)c2ccc(S(=O)(=O)N3CCC(CCC)CC3)cc2)nc1-c1cc(C)ccc1C [Compound 57, N-(4-(2,5-dimethylphenyl)-5-(pent-1-yn-1-yl)thiazol-2-yl)-4-((4-propylpiperidin-1-yl)sulfonyl)benzamide] | significant loss of activity |
| CCCC#Cc1sc(NC(=O)c2ccc(S(=O)(=O)N3CCCCC3)cc2)nc1-c1cc(C)ccc1Br [Compound 60, N-(4-(2-bromo-5-methylphenyl)-5-(pent-1-yn-1-yl)thiazol-2-yl)-4-(piperidin-1-ylsulfonyl)benzamide] | retained NF-κB activity |
| CCCC#Cc1sc(NC(=O)c2ccc(S(=O)(=O)N3CCC(CCC)CC3)cc2)nc1-c1cc(C)ccc1Br [Compound 61, N-(4-(2-bromo-5-methylphenyl)-5-(pent-1-yn-1-yl)thiazol-2-yl)-4-((4-propylpiperidin-1-yl)sulfonyl)benzamide] | significant loss of activity |

same assay, conditions: in presence of LPS, compared to compound 1

| SMILES | NF-κB induction in the presence of LPS (in words, Fig. 6) |
| --- | --- |
| Cc1ccc(N=[N+]=[N-])cc1-c1csc(NC(=O)c2ccc(S(=O)(=O)N3CCCCC3)cc2)n1 [Compound 63, N-(4-(5-azido-2-methylphenyl)thiazol-2-yl)-4-(piperidin-1-ylsulfonyl)benzamide] | retained activity |
| Cc1ccc(N=[N+]=[N-])c(-c2csc(NC(=O)c3ccc(S(=O)(=O)N4CCCCC4)cc3)n2)c1 [Compound 66, N-(4-(2-azido-5-methylphenyl)thiazol-2-yl)-4-(piperidin-1-ylsulfonyl)benzamide] | inactive |
